Converted amounts (≈) assume the structure as drawn. The source made the active and inactive calls. The rule behind the calls is not given here.
What was measured:
[1] = tested on: Mycobacterium tuberculosis; assay: Antimicrobial activity against Mycobacterium tuberculosis H37Rv ATCC 27294 after 16 to 24 hrs by microplate alamar blue assay; type: functional
In short: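 M. tuberculosis H37Rv inoculum 2×10^5 cfu/mL (100 µL) added to twofold dilutions in Middlebrook 7H12 medium; final test range 128 µM to 0.5 µM from 12.8 mM DMSO stocks. Incubated 37 °C; day 7 Tween 80 plus Alamar Blue added, further 16-24 h at 37 °C. Fluorescence ex 530/em 590 nm; MIC = lowest concentration giving >90% fluorescence reduction versus replicate bacteria-only controls. Rifampin, isoniazid controls.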

[2] = Cytotoxicity against human U937 cells assessed as cell viability at 10 ug/ml after 72 hrs by MTT assay; type: cell-based, U-937; conditions: read-out: Activity
In short: (§1)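 U937 human monocytic cells plated at 1 × 10^5 cells/mL and allowed to adhere for 1 h at 37 °C in 5% CO2. Non-adherent cells were washed off with RPMI 1640. Adherent cells were exposed to compound in triplicate, with medium alone as the live control and 3% Tween 20 as the dead control. MTT (5 mg/mL in PBS) was then added for 3 h at 37 °C. Formazan was dissolved in 0.4 M HCl/isopropanol and absorbance read at 600 nm. Results are expressed as % cell viability.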

[3] = tested on: Serum; assay: Stability of the compound in 80% human blood serum assessed as hydrolysis to 2-bromo-6-(1H-imidazol-1-yl)-7H-indeno[2,1-c]quinolin-7-one oxime at 1 mg after 24 hrs at 37 degC by LC-MS analysis; type: ADME, cell-free; set-up: scale not given: the % may be the effect or the level left
In short: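 Enzymatic hydrolysis: 1 mg prodrug dissolved in 1 mL ethanol, then 200 µL preheated human blood serum diluted to 80% with 0.16 M phosphate buffer (pH 7.4) was added. Samples were kept at 37 °C (24 h) and centrifuged 10 min at 10,000 rpm. Remaining prodrug in the supernatant was monitored by TLC and LC-MS. t1/2 is the time to 50% hydrolysis.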

[4] = Cytotoxicity against human U937 cells assessed as cell viability at 20 ug/ml after 72 hrs by MTT assay; type: cell-based, U-937; conditions: read-out: Activity; in short: as §1
[5] = Half life in 10% aqueous ammonia buffer at pH 8 assessed as hydrolysis to 2-bromo-6-(1H-imidazol-1-yl)-7H-indeno[2,1-c]quinolin-7-one oxime at 37 degC by LC-MS analysis; type: physicochemical
In short: (§2)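 Chemical hydrolysis: 1 mg prodrug dissolved in 1 mL of 10% aqueous ammonia in methanol (pH 8) and held in a thermostatted water bath at 37 °C, up to 24 h. Conversion to the parent oxime was followed by TLC and LC-MS. t1/2 is the time to 50% hydrolysis.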

[6] = Selectivity index, ratio CC50 for human U937 cells to MIC for Mycobacterium tuberculosis H37Rv ATCC 27294; type: functional, U-937
[7] = Cytotoxicity against human U937 cells assessed as cell viability at 1.25 ug/ml after 72 hrs by MTT assay; type: cell-based, U-937; conditions: read-out: Activity; in short: as §1
[8] = Cytotoxicity against human U937 cells assessed as cell viability at 5 ug/ml after 72 hrs by MTT assay; type: cell-based, U-937; conditions: read-out: Activity; in short: as §1
[9] = Stability of the compound in 10% aqueous ammonia buffer at pH 8 assessed as hydrolysis to 2-bromo-6-(1H-imidazol-1-yl)-7H-indeno[2,1-c]quinolin-7-one oxime at 1 mg at 37 degC by LC-MS analysis; type: physicochemical; set-up: scale not given: the % may be the effect or the level left; in short: as §2
[10] = Octanol-water partition coefficient, log P of the compound at pH 7.4 at room temperature by UV spectrophotometric analysis; type: physicochemical
In short: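 Shake-flask method at room temperature: 1-octanol and phosphate buffer (pH 7.4) were pre-saturated by shaking for 24 h. Compound at 10^-4 M in equal volumes of both phases was shaken vigorously for 1 h, left to stand 15 min, then centrifuged 10 min at 10,000 rpm. UV absorbance of each phase was read at 280 nm against blanks, and P was taken as the octanol/water absorbance ratio.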

CC(C)[C@H](NC(=O)OCC1c2ccccc2-c2ccccc21)C(=O)O/N=C1\c2ccccc2-c2c1c(N1CCN(c3ccccn3)CC1)nc1ccc(Br)cc21
MIC [1]: 1.47 µg/mL (≈ 1.82 µM)
viability at 72 h, 10 ug/ml [2]: 81%
Activity [3]: 7%
viability at 72 h, 20 ug/ml [4]: 80%
half-life [5]: 24 h
Selectivity Index [6]: >27
viability at 72 h, 1.25 ug/ml [7]: 85%
viability at 72 h, 5 ug/ml [8]: 89%
Activity [9]: 96%
logD [10]: 1.8

CC(C)C[C@H](NC(=O)OCC1c2ccccc2-c2ccccc21)C(=O)O/N=C1\c2ccccc2-c2c1c(N1CCN(c3ccccn3)CC1)nc1ccc(Br)cc21
MIC [1]: inactive

CCC(=O)OC1(C)c2ccccc2-c2c1c(-n1ccnc1)nc1ccc(Br)cc21 (stereo not drawn)
MIC [1]: inactive

CCCCCCCCCCCCCCC(=O)O/N=C1\c2ccccc2-c2c1c(N1CCN(c3ccccn3)CC1)nc1ccc(Br)cc21
MIC [1]: inactive

CCCCC(=O)O/N=C1\c2ccccc2-c2c1c(N1CCN(c3ccccn3)CC1)nc1ccc(Br)cc21
MIC [1]: inactive

CCCCC(=O)OC1(C)c2ccccc2-c2c1c(-n1ccnc1)nc1ccc(Br)cc21 (stereo not drawn)
MIC [1]: 1.53 µg/mL (≈ 3.21 µM)
viability at 72 h, 10 ug/ml [2]: 48%
Activity [3]: Not Active
viability at 72 h, 20 ug/ml [4]: 4%
half-life [5]: 288 h
Selectivity Index [6]: 5.6
viability at 72 h, 1.25 ug/ml [7]: 91%
viability at 72 h, 5 ug/ml [8]: 75%
Activity [9]: 90%
logD [10]: 1.7

CCCCCCCCCCCCCC(=O)O/N=C1\c2ccccc2-c2c1c(-n1ccnc1)nc1ccc(Br)cc21
MIC [1]: inactive

O=C(O/N=C1\c2ccccc2-c2c1c(N1CCN(c3ccccn3)CC1)nc1ccc(Br)cc21)C1CC1
MIC [1]: inactive

CCCCCCCCCCCCCCC(=O)OC1(C)c2ccccc2-c2c1c(-n1ccnc1)nc1ccc(Br)cc21 (stereo not drawn)
MIC [1]: inactive

CCCCCCCCC(=O)O/N=C1\c2ccccc2-c2c1c(N1CCN(c3ccccn3)CC1)nc1ccc(Br)cc21
MIC [1]: inactive

CCCCCC(=O)OC1(C)c2ccccc2-c2c1c(-n1ccnc1)nc1ccc(Br)cc21 (stereo not drawn)
MIC [1]: 1.6 µg/mL (≈ 3.26 µM)
viability at 72 h, 10 ug/ml [2]: 54%
Activity [3]: Not Active
viability at 72 h, 20 ug/ml [4]: 15%
half-life [5]: 288 h
Selectivity Index [6]: 6.1
viability at 72 h, 1.25 ug/ml [7]: 85%
viability at 72 h, 5 ug/ml [8]: 77%
Activity [9]: 90%
logD [10]: 1.4

CN(C)C(=O)O/N=C1\c2ccccc2-c2c1c(-n1ccnc1)nc1ccc(Br)cc21
MIC [1]: 0.27 µg/mL (≈ 0.584 µM)
viability at 72 h, 10 ug/ml [2]: 61%
Activity [3]: Not Active
viability at 72 h, 20 ug/ml [4]: 50%
Selectivity Index [6]: 49
viability at 72 h, 1.25 ug/ml [7]: 77%
viability at 72 h, 5 ug/ml [8]: 82%
Activity [9]: Not Active
logD [10]: 1.1

CSCC[C@H](NC(=O)OC(C)(C)C)C(=O)O/N=C1\c2ccccc2-c2c1c(N1CCN(c3ccccn3)CC1)nc1ccc(Br)cc21
MIC [1]: inactive

CCCCCCCCCCCCCC(=O)OC1(C)c2ccccc2-c2c1c(-n1ccnc1)nc1ccc(Br)cc21 (stereo not drawn)
MIC [1]: inactive

CCCCCCC(=O)O/N=C1\c2ccccc2-c2c1c(N1CCN(c3ccccn3)CC1)nc1ccc(Br)cc21
MIC [1]: inactive

O=C(CNC(=O)OCC1c2ccccc2-c2ccccc21)O/N=C1\c2ccccc2-c2c1c(N1CCN(c3ccccn3)CC1)nc1ccc(Br)cc21
MIC [1]: 6 µg/mL (≈ 7.84 µM)
viability at 72 h, 10 ug/ml [2]: 73%
Activity [3]: 29%
half-life [5]: 36 h
viability at 72 h, 1.25 ug/ml [7]: 68%
Activity [9]: 90%
logD [10]: 1.4

CC(C)C[C@H](NC(=O)OC(C)(C)C)C(=O)O/N=C1\c2ccccc2-c2c1c(N1CCN(c3ccccn3)CC1)nc1ccc(Br)cc21
MIC [1]: inactive

CCCCCCCCCCCC(=O)O/N=C1\c2ccccc2-c2c1c(N1CCN(c3ccccn3)CC1)nc1ccc(Br)cc21
MIC [1]: inactive

CC(=O)O/N=C1\c2ccccc2-c2c1c(N1CCN(c3ccccn3)CC1)nc1ccc(Br)cc21
MIC [1]: inactive

CCCCCCCCCC(=O)O/N=C1\c2ccccc2-c2c1c(N1CCN(c3ccccn3)CC1)nc1ccc(Br)cc21
MIC [1]: inactive

CN(C)C(=O)OC1(C)c2ccccc2-c2c1c(-n1ccnc1)nc1ccc(Br)cc21 (stereo not drawn)
MIC [1]: 6 µg/mL (≈ 12.9 µM)
viability at 72 h, 10 ug/ml [2]: 69%
Activity [3]: Not Active
viability at 72 h, 1.25 ug/ml [7]: 63%
Activity [9]: Not Active
logD [10]: 1.9

CC(C)(C)OC(=O)NC1(C(=O)O/N=C2\c3ccccc3-c3c2c(N2CCN(c4ccccn4)CC2)nc2ccc(Br)cc32)CCCC1
MIC [1]: inactive

CCCC(=O)OC1(C)c2ccccc2-c2c1c(-n1ccnc1)nc1ccc(Br)cc21 (stereo not drawn)
MIC [1]: inactive

CC1(O)c2ccccc2-c2c1c(-n1ccnc1)nc1ccc(Br)cc21 (stereo not drawn)
MIC [1]: 0.78 µg/mL (≈ 1.99 µM)
viability at 72 h, 10 ug/ml [2]: 64%
viability at 72 h, 20 ug/ml [4]: 37%
Selectivity Index [6]: 4.3
viability at 72 h, 1.25 ug/ml [7]: 93%
viability at 72 h, 5 ug/ml [8]: 64%
logD [10]: 1.7

O/N=C1\c2ccccc2-c2c1c(N1CCN(c3ccccn3)CC1)nc1ccc(Br)cc21
MIC [1]: 6.25 µg/mL (≈ 12.9 µM)
viability at 72 h, 10 ug/ml [2]: 56%
viability at 72 h, 20 ug/ml [4]: 49%
Selectivity Index [6]: 71
viability at 72 h, 1.25 ug/ml [7]: 100%
viability at 72 h, 5 ug/ml [8]: 100%
logD [10]: 3.3

COc1nc2ccc(Br)cc2cc1[C@@H](c1ccccc1)[C@@](O)(CCN(C)C)c1cccc2ccccc12 [BEDAQUILINE]
MIC [1]: 0.06 µg/mL (≈ 0.108 µM)

CCCC(=O)O/N=C1\c2ccccc2-c2c1c(N1CCN(c3ccccn3)CC1)nc1ccc(Br)cc21
MIC [1]: inactive

CN(C)C(=O)O/N=C1\c2ccccc2-c2c1c(N1CCN(c3ccccn3)CC1)nc1ccc(Br)cc21
MIC [1]: 1.56 µg/mL (≈ 2.8 µM)
viability at 72 h, 10 ug/ml [2]: 68%
Activity [3]: Not Active
viability at 72 h, 20 ug/ml [4]: 47%
Selectivity Index [6]: 88
viability at 72 h, 1.25 ug/ml [7]: 100%
viability at 72 h, 5 ug/ml [8]: 100%
Activity [9]: Not Active
logD [10]: 2.3

O=C(/C=C/c1ccco1)O/N=C1\c2ccccc2-c2c1c(N1CCN(c3ccccn3)CC1)nc1ccc(Br)cc21
MIC [1]: 6 µg/mL (≈ 9.89 µM)
viability at 72 h, 10 ug/ml [2]: 85%
Activity [3]: Not Active
half-life [5]: 96 h
viability at 72 h, 1.25 ug/ml [7]: 100%
Activity [9]: 95%
logD [10]: 1.4

O/N=C1\c2ccccc2-c2c1c(-n1ccnc1)nc1ccc(Br)cc21
MIC [1]: < 0.39 µg/mL
viability at 72 h, 10 ug/ml [2]: 77%
viability at 72 h, 20 ug/ml [4]: 77%
Selectivity Index [6]: >5
viability at 72 h, 1.25 ug/ml [7]: 100%
viability at 72 h, 5 ug/ml [8]: 91%
logD [10]: 0.2
